Tests used:
Adenosine receptor A1 [1] = target: T1, Adenosine receptor A1 (Bos taurus, UniProt P28190); experiment: Displacement of [3H]CPX from adenosine A1 receptor of calf brain cortical membrane
T1 sequence (P28190 whole entry): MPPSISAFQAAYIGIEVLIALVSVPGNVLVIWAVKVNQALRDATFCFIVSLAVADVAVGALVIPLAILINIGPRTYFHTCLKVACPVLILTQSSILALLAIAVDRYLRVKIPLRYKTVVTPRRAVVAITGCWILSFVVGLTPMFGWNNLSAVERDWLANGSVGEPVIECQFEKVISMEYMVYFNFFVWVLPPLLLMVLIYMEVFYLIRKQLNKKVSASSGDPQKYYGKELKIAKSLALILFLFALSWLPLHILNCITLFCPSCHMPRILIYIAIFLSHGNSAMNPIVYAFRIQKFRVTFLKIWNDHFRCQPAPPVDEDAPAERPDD
How it was run: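 Calf brain cortical membranes, about 15 μg protein, incubated with 0.1 nM [3H]CPX in 50 mM Tris-HCl pH 7.4 for 1 h at 25 °C in duplicate. Nonspecific binding was defined with 10 μM R-PIA. DMSO was at most 1% final. Filter-bound radioactivity was counted. Means of three experiments.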

Adenosine A2 receptor [2] = target: T2, Adenosine A2 receptor (Rattus norvegicus, UniProt P29276+P30543); experiment: (§1) Binding affinity for adenosine A2 receptor using [3H]NECA in rat striatal membrane; type: cell membranes, Striatum
Adenosine receptor A1 [3] = target: T3, Adenosine receptor A1 (Rattus norvegicus, UniProt P25099); experiment: Displacement of [3H]CPX from adenosine A1 receptor of rat brain cortical membrane
T3 sequence (P25099 whole entry): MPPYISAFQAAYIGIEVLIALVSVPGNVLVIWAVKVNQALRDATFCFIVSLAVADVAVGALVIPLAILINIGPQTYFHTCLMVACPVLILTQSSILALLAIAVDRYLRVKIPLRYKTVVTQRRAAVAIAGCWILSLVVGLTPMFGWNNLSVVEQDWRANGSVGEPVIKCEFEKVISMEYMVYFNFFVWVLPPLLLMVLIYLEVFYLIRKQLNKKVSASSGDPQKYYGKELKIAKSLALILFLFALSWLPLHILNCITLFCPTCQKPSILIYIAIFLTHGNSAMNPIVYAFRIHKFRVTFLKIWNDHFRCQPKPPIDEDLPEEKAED

[4] = target: Adenosine receptors; A1 & A2 (Rattus norvegicus) (UniProt P29276+P25099+P30543); experiment: Ratio of Ki for adenosine A2 and A1 receptors; type: protein assay
Adenosine A2 receptor [5] = target: T2, Adenosine A2 receptor; experiment: as §1; type: cell membranes, Striatum; remark: listed apart in the source
How it was run: (§2)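 Rat striatal membranes from male Wistar rats, treated with 2 IU/mL adenosine deaminase for 30 min at 37 °C. Binding used about 50 μg protein and 4 nM [3H]NECA in 50 mM Tris-HCl, 10 mM MgCl2, pH 7.7, with 50 nM CPA added to block A1 sites. Nonspecific binding was defined with 100 μM CPA. Incubation 1 h at 25 °C in duplicate, ended by filtration and scintillation counting.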

[6] = target: Adenosine A2 receptor (Rattus norvegicus) (UniProt P29276+P30543); experiment: Inhibitory binding activity for adenosine A2 receptor using [3H]NECA in rat striatal membrane at 1 uM; type: cell membranes; details: Striatum; how it was run: as §2

SMILES	Ki (Adenosine receptor A1 [1]) [nM]	Ki (Adenosine A2 receptor [2]) [nM]	Ki (Adenosine receptor A1 [3]) [nM]	Ratio [4]	Ki (Adenosine A2 receptor [5]) [nM]	inhibition [6] [%]
c1ccc(-c2nc3c(NC4CCCC4)[nH]c4ccccc4c-3n2)cc1	1.5	450	10	–	–	–
c1ccc(Nc2nc3ccccc3c3[nH]c(C4CCCC4)nc23)cc1	23	–	230	–	–	6
c1ccc(Nc2[nH]c3ccccc3c3nc(-c4ccccc4)nc2-3)cc1	50	–	460	–	–	9
c1ccc2c3nc(C4CCCC4)nc-3c(NC3CCCC3)[nH]c2c1	9.1	450	39	–	–	–
Nc1[nH]c2ccccc2c2nc(-c3ccccc3)nc1-2	17	290	34	–	–	–

Continued by falling Ki (Adenosine receptor A1 [1]), values first:

Ki (Adenosine receptor A1 [1]) [nM]	Ki (Adenosine A2 receptor [2]) [nM]	Ki (Adenosine receptor A1 [3]) [nM]	Ratio [4]	Ki (Adenosine A2 receptor [5]) [nM]	inhibition [6] [%]	SMILES
1700	–	1600	0.9	1400	–	Nc1[nH]c2ccccc2c2ncnc1-2
490	–	2100	5	10500	–	c1ccc(Nc2[nH]c3ccccc3c3ncnc2-3)cc1
460	2800	1500	1.9	–	–	C[C@@H](Cc1ccccc1)Nc1[nH]c2ccccc2c2ncnc1-2
290	740	270	3	–	–	Nc1[nH]c2ccccc2c2nc(C3CCCC3)nc1-2
74	810	310	2.6	–	–	C[C@H](Cc1ccccc1)Nc1[nH]c2ccccc2c2ncnc1-2
10	290	43	6.7	–	–	c1ccc2c3ncnc-3c(NC3CCCC3)[nH]c2c1

From ChEMBL document CHEMBL1125633, “1H-imidazo[4,5-c]quinolin-4-amines: novel non-xanthine adenosine antagonists” (J Med Chem, 1991)
